According to ChEMBL document CHEMBL3864121, “Development of ebsulfur analogues as potent antibacterials against methicillin-resistant Staphylococcus aureus” (Bioorg Med Chem, 2016):
Calls of active or inactive are those of the source.

How the values were obtained:
Staphylococcus aureus [1] = assay: Antibacterial activity against methicillin-resistant Staphylococcus aureus USA300 measured after overnight incubation by broth double-dilution method; format: functional
Method in brief: (§1)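 MIC by broth double-dilution in liquid Mueller-Hinton medium. Values are reported in µg/mL.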

Staphylococcus aureus [2] = assay: Antibacterial activity against methicillin-resistant Staphylococcus aureus BRS3 measured after overnight incubation by broth double-dilution method; format: functional; method in brief: as §1
Staphylococcus aureus [3] = assay: Antibacterial activity against methicillin-resistant Staphylococcus aureus USA200 measured after overnight incubation by broth double-dilution method; format: functional; method in brief: as §1
Enterococcus = assay: Antibacterial activity against Vancomycin-resistant Enterococcus measured after overnight incubation by broth double-dilution method; format: functional; method in brief: as §1
Staphylococcus aureus [4] = assay: Antibacterial activity against methicillin-sensitive Staphylococcus aureus ATCC 6538 measured after overnight incubation by broth double-dilution method; format: functional; method in brief: as §1
Staphylococcus aureus [5] = assay: Antibacterial activity against methicillin-resistant Staphylococcus aureus G6 measured after overnight incubation by broth double-dilution method; format: functional; method in brief: as §1
Staphylococcus aureus [6] = assay: Antibacterial activity against methicillin-resistant Staphylococcus aureus NRS77 measured after overnight incubation by broth double-dilution method; format: functional; method in brief: as §1
Staphylococcus aureus [7] = assay: Antibacterial activity against methicillin-sensitive Staphylococcus aureus ATCC 25923 measured after overnight incubation by broth double-dilution method; format: functional; method in brief: as §1
Staphylococcus aureus [8] = assay: Antibacterial activity against methicillin-resistant Staphylococcus aureus 1 measured after overnight incubation by broth double-dilution method; format: functional; method in brief: as §1
[9] = system: Staphylococcus epidermidis; assay: Antibacterial activity against Staphylococcus epidermidis ATCC 35984 measured after overnight incubation by broth double-dilution method; format: functional; conditions: RP62A
Method in brief: (§2)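 MIC by broth double-dilution in Mueller-Hinton medium. Re-testing at the time-kill inoculum used 1×10^6 CFU/mL.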

Staphylococcus aureus [10] = assay: Antibacterial activity against methicillin-resistant Staphylococcus aureus C7 measured after overnight incubation by broth double-dilution method; format: functional; method in brief: as §1
Staphylococcus aureus [11] = assay: Antibacterial activity against methicillin-resistant Staphylococcus aureus S22 measured after overnight incubation by broth double-dilution method; format: functional; method in brief: as §1
Staphylococcus aureus [12] = assay: Antibacterial activity against methicillin-resistant Staphylococcus aureus USA600 measured after overnight incubation by broth double-dilution method; format: functional; method in brief: as §1
Staphylococcus aureus [13] = assay: Antibacterial activity against methicillin-resistant Staphylococcus aureus G1 measured after overnight incubation by broth double-dilution method; format: functional; method in brief: as §1
Staphylococcus aureus [14] = assay: Antibacterial activity against methicillin-resistant Staphylococcus aureus C19 measured after overnight incubation by broth double-dilution method; format: functional; method in brief: as §1
Enterococcus faecalis [15] = assay: Antibacterial activity against Enterococcus faecalis ATCC 49533 measured after overnight incubation by broth double-dilution method; format: functional; method in brief: as §2
Staphylococcus aureus [16] = assay: Antibacterial activity against methicillin-resistant Staphylococcus aureus NRS51 measured after overnight incubation by broth double-dilution method; format: functional; method in brief: as §1
Staphylococcus aureus [17] = assay: Antibacterial activity against methicillin-resistant Staphylococcus aureus USA100 measured after overnight incubation by broth double-dilution method; format: functional; method in brief: as §1
Staphylococcus aureus [18] = assay: Antibacterial activity against methicillin-resistant Staphylococcus aureus 2 measured after overnight incubation by broth double-dilution method; format: functional; method in brief: as §1
Staphylococcus aureus [19] = assay: Antibacterial activity against methicillin-sensitive Staphylococcus aureus ATCC 29213 measured after overnight incubation by broth double-dilution method; format: functional; method in brief: as §1
Staphylococcus aureus [20] = assay: Antibacterial activity against methicillin-resistant Staphylococcus aureus C16 measured after overnight incubation by broth double-dilution method; format: functional; method in brief: as §1
Staphylococcus aureus [21] = assay: Antibacterial activity against methicillin-resistant Staphylococcus aureus C14 measured after overnight incubation by broth double-dilution method; format: functional; method in brief: as §1
Enterococcus faecalis [22] = assay: Antibacterial activity against Enterococcus faecalis ATCC 29212 measured after overnight incubation by broth double-dilution method; format: functional; method in brief: as §2
[23] = system: Mycolicibacterium smegmatis; assay: Antibacterial activity against Mycobacterium smegmatis MC2-155 measured after overnight incubation by broth double-dilution method; format: functional; conditions: str. MC2 155; method in brief: as §1
Staphylococcus aureus [24] = assay: Antibacterial activity against methicillin-resistant Staphylococcus aureus G14 measured after overnight incubation by broth double-dilution method; format: functional; method in brief: as §1
[25] = system: Staphylococcus epidermidis; assay: Antibiofilm activity against Staphylococcus epidermidis ATCC 35984 assessed as reduction of biofilm at […] measured after 24 hrs by crystal violet staining based method relative to control; format: functional, RP62A; parameters: scale not given: the % may be the effect or the level left
Enterococcus faecium = assay: Antibacterial activity against Enterococcus faecium BM4105-RF measured after overnight incubation by broth double-dilution method; format: functional; method in brief: as §1
Staphylococcus aureus [26] = assay: Antibacterial activity against methicillin-resistant Staphylococcus aureus S14 measured after overnight incubation by broth double-dilution method; format: functional; method in brief: as §1
Staphylococcus aureus [27] = assay: Antibacterial activity against methicillin-resistant Staphylococcus aureus C2 measured after overnight incubation by broth double-dilution method; format: functional; method in brief: as §1
Staphylococcus aureus [28] = assay: Antibiofilm activity against methicillin-sensitive Staphylococcus aureus ATCC 6538 assessed as reduction of biofilm at […] measured after 24 hrs by crystal violet staining based method relative to control; format: functional; parameters: scale not given: the % may be the effect or the level left
Staphylococcus aureus [29] = assay: Antibacterial activity against methicillin-resistant Staphylococcus aureus NRS4 measured after overnight incubation by broth double-dilution method; format: functional; method in brief: as §1
Staphylococcus aureus [30] = assay: Antibacterial activity against methicillin-resistant Staphylococcus aureus S24 measured after overnight incubation by broth double-dilution method; format: functional; method in brief: as §1
Staphylococcus aureus [31] = assay: Antibacterial activity against methicillin-resistant Staphylococcus aureus G12 measured after overnight incubation by broth double-dilution method; format: functional; method in brief: as §1
[32] = Cytotoxicity against HEK293 cells assessed as cell death up to 10 ug/ml measured after 24 hrs by resazurin dye-based fluorescence analysis relative to untreated control; format: toxicity; conditions: human, hek293, 24 h
Staphylococcus aureus [33] = assay: Antibacterial activity against methicillin-resistant Staphylococcus aureus S17 measured after overnight incubation by broth double-dilution method; format: functional; method in brief: as §1
Staphylococcus aureus [34] = assay: Antibacterial activity against methicillin-resistant Staphylococcus aureus C1 measured after overnight incubation by broth double-dilution method; format: functional; method in brief: as §1
Listeria monocytogenes = assay: Antibacterial activity against Listeria monocytogenes ATCC 19115 measured after overnight incubation by broth double-dilution method; format: functional; method in brief: as §2
Staphylococcus aureus [35] = assay: Antibacterial activity against methicillin-resistant Staphylococcus aureus ATCC 33591 measured after overnight incubation by broth double-dilution method; format: functional; method in brief: as §1
Staphylococcus aureus [36] = assay: Antibacterial activity against methicillin-resistant Staphylococcus aureus S22 using 1 10^6CFU/ml measured after overnight incubation by broth double-dilution method; format: functional
[37] = system: Staphylococcus epidermidis; assay: Antibiofilm activity against Staphylococcus epidermidis ATCC 35984 assessed as reduction of biofilm at […] ug/ml measured after 24 hrs by crystal violet staining based method relative to control; format: functional, RP62A; parameters: scale not given: the % may be the effect or the level left
Pseudomonas aeruginosa = assay: Antibacterial activity against Pseudomonas aeruginosa ATCC 27853 measured after overnight incubation by broth double-dilution method; format: functional; method in brief: as §2
Enterobacter cloacae = assay: Antibacterial activity against Enterobacter cloacae ATCC 13047 measured after overnight incubation by broth double-dilution method; format: functional; conditions: subsp. cloacae ATCC 13047; method in brief: as §1
[38] = system: Staphylococcus epidermidis; assay: Antibacterial activity against Staphylococcus epidermidis ATCC 12228 measured after overnight incubation by broth double-dilution method; format: functional; method in brief: as §2
Mus musculus = species: Mus musculus; assay: Cytotoxicity against mouse RBCs assessed as hemolysis at 0.24 to 31.2 ug/ml measured after 1 hr; format: toxicity; conditions: erythrocyte
Method in brief: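 Murine red blood cells were exposed to compounds at various concentrations, with amikacin as a control. Percent hemolysis was scored against untreated cells (0%) and 1% Triton X (100%).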

[39] = Cytotoxicity against mouse RBCs assessed as hemolysis up to […] measured after 1 hr; format: toxicity, Erythrocyte; conditions: mouse red blood cells, read-out: Activity
Klebsiella pneumoniae = assay: Antibacterial activity against Klebsiella pneumoniae ATCC 27736 measured after overnight incubation by broth double-dilution method; format: functional; method in brief: as §1
Escherichia coli = assay: Antibacterial activity against Escherichia coli MC1061 measured after overnight incubation by broth double-dilution method; format: functional; method in brief: as §1
Acinetobacter baumannii = assay: Antibacterial activity against Acinetobacter baumannii ATCC 19606 measured after overnight incubation by broth double-dilution method; format: functional; method in brief: as §2
Salmonella enterica = assay: Antibacterial activity against Salmonella enterica ATCC 14028 measured after overnight incubation by broth double-dilution method; format: functional; method in brief: as §2
[40] = system: Staphylococcus epidermidis RP62A; assay: Inhibition of thioredoxin reductase in Staphylococcus epidermidis ATCC 35984 assessed as induction of ROS production at 1 to 4 times MIC measured after 1 hr by DCFH-DA staining-based fluorescence microscopic analysis
Method in brief: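 Untreated cells served as the negative control and 1 mM H2O2 as the positive control. Cells were stained with DCFH-DA (40 µg/mL) and ROS were visualized by fluorescence microscopy.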

Staphylococcus aureus [41] = assay: Bacteriostatic activity against methicillin-resistant Staphylococcus aureus S22 at 4 times MIC measured after 24 hrs by time kill analysis; format: functional
Staphylococcus aureus [42] = assay: Bacteriostatic activity against methicillin-resistant Staphylococcus aureus S22 at 0.5 times MIC measured up to 3 to 6 hrs by time kill analysis; format: functional
Staphylococcus aureus [43] = assay: Bacteriostatic activity against methicillin-resistant Staphylococcus aureus S22 at MIC measured up to 3 to 6 hrs by time kill analysis; format: functional
Staphylococcus aureus [44] = assay: Antibiofilm activity against methicillin-sensitive Staphylococcus aureus ATCC 6538 assessed as reduction of biofilm at […] ug/ml measured after 24 hrs by crystal violet staining based method relative to control; format: functional; parameters: scale not given: the % may be the effect or the level left

CC(C)c1ccc(-n2sc3ccccc3c2=O)cc1
2 µg/mL: MIC (Staphylococcus aureus [1]) | MIC (Staphylococcus aureus [2]) | MIC (Staphylococcus aureus [4]) | MIC (Staphylococcus aureus [7]) | MIC (Staphylococcus aureus [29])
50 - 60%: Activity [25]
0.25 µg/mL: MIC [9]
≤ 0.25 µg/mL: MIC (Enterococcus) | MIC (Staphylococcus aureus [8]) | MIC (Staphylococcus aureus [13]) | MIC (Staphylococcus aureus [19]) | MIC (Staphylococcus aureus [26]) | MIC (Staphylococcus aureus [30]) | MIC (Staphylococcus aureus [33]) | MIC (Staphylococcus aureus [34]) | MIC (Staphylococcus aureus [35])
50%: Activity (Staphylococcus aureus [28])
1 µg/mL: MIC (Staphylococcus aureus [3]) | MIC (Staphylococcus aureus [6]) | MIC (Staphylococcus aureus [12]) | MIC (Staphylococcus aureus [18]) | MIC (Staphylococcus aureus [20]) | MIC (Staphylococcus aureus [21]) | MIC (Staphylococcus aureus [24]) | MIC (Staphylococcus aureus [31])
> 20%: Activity [32]
0.5 µg/mL: MIC (Staphylococcus aureus [5]) | MIC (Staphylococcus aureus [10]) | MIC (Staphylococcus aureus [11]) | MIC (Staphylococcus aureus [14]) | MIC (Staphylococcus aureus [16]) | MIC (Staphylococcus aureus [17]) | MIC [23] | MIC (Staphylococcus aureus [27]) | MIC (Listeria monocytogenes)
62.5 µg/mL: MIC (Enterococcus faecalis [15])
15.6 µg/mL: MIC (Enterococcus faecalis [22]) | MIC (Enterococcus faecium)

CC(C)c1cccc(-n2sc3ccccc3c2=O)c1
active: Activity (Staphylococcus aureus [36])
≤ 20%: hemolysis at 1 h [39]
1 µg/mL: MIC (Staphylococcus aureus [2]) | MIC (Staphylococcus aureus [11]) | MIC [23] | MIC (Staphylococcus aureus [29]) | MIC (Listeria monocytogenes)
3.9 µg/mL: MIC (Enterococcus faecium)
> 20%: Activity [32]
≤ 0.25 µg/mL: MIC (Staphylococcus aureus [1]) | MIC (Enterococcus) | MIC (Staphylococcus aureus [8]) | MIC (Staphylococcus aureus [10]) | MIC (Staphylococcus aureus [12]) | MIC (Staphylococcus aureus [13]) | MIC (Staphylococcus aureus [14]) | MIC (Staphylococcus aureus [16]) | MIC (Staphylococcus aureus [18]) | MIC (Staphylococcus aureus [19]) | MIC (Staphylococcus aureus [20]) | MIC (Staphylococcus aureus [26]) | MIC (Staphylococcus aureus [27]) | MIC (Staphylococcus aureus [30]) | MIC (Staphylococcus aureus [33]) | MIC (Staphylococcus aureus [34]) | MIC (Staphylococcus aureus [35])
31.3 µg/mL: MIC (Acinetobacter baumannii)
50 - 60%: Activity [37]
15.6 µg/mL: MIC (Escherichia coli)
0.5 µg/mL: MIC (Staphylococcus aureus [3]) | MIC (Staphylococcus aureus [5]) | MIC (Staphylococcus aureus [6]) | MIC (Staphylococcus aureus [7]) | MIC (Staphylococcus aureus [17]) | MIC (Staphylococcus aureus [21]) | MIC (Staphylococcus aureus [24]) | MIC (Staphylococcus aureus [31])
Non-Toxic: Activity (Mus musculus)
> 125 µg/mL: MIC (Pseudomonas aeruginosa) | MIC (Enterobacter cloacae) | MIC (Enterococcus faecalis [15]) | MIC [38] | MIC (Enterococcus faecalis [22]) | MIC (Klebsiella pneumoniae) | MIC (Salmonella enterica)
0.25 µg/mL: MIC [9]

O=c1c2ccccc2sn1-c1ccccc1
40%: Activity (Staphylococcus aureus [44])
Non-Toxic: Activity (Mus musculus)
≤ 20%: hemolysis at 1 h [39]
active: Activity (Staphylococcus aureus [36]) | Activity [40] | Activity (Staphylococcus aureus [41]) | Activity (Staphylococcus aureus [42]) | Activity (Staphylococcus aureus [43])
